# Screens from PubChem.
# Shown are actives, neighbours in structure and some others; about 1.7% of the full set was active somewhere.
# CSN deneddyl inh: inhibitors of human CSN-mediated cullin deneddylation. Q92905. Purified CSN, SCF-Nedd8-OG deneddylation, fluorescence polarization. inhibition, % at 12.5 µM. 360,000 tested, 0.38% active;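 active = pattern-corrected inhibition above about 35%, with an unprinted fluorescence ratio check between 0.5 and 1.5, limit read from the data, passing the limit was not always enough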
#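 Material: purified human Csn5 enzyme expressed in HEK293T cells / Medium: Tris buffer pH 7.5, NaCl, DTT, Tween-20, trehalose, ovalbumin / Compound dosing: 12.5 µM single point / Schedule: 90 min incubation of compound, enzyme and substrate at room temperature / Signal: fluorescence polarization of the substrate / Control set: no-enzyme wells high, enzyme-with-substrate wells low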
# HNF4A DNA FP: change in binding of human HNF4 alpha to DNA; HNF4a-FITC DNA binding, fluorescence polarization, 1 h; AID 1224865; P41235; activity change, % at 10 µM; 360,000 tested, 0.3% active; in the data active = activity change above about 30%, passing the limit was not always enough
# Target sequence (P41235 whole entry, looked up): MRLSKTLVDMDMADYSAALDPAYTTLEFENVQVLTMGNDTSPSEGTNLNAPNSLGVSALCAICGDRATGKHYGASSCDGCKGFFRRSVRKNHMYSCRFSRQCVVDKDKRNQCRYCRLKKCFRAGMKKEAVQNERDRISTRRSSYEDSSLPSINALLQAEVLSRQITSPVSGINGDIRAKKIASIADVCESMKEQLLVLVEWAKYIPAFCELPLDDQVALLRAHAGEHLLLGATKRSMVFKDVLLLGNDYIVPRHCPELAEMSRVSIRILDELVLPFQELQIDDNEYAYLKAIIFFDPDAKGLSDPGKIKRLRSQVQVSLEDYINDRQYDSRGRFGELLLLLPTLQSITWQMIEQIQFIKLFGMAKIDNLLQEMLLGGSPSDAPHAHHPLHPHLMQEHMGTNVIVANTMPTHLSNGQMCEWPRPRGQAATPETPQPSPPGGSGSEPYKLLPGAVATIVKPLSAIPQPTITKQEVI
# TPT1 inhibitor: inhibitors of Candida albicans tRNA 2'-phosphotransferase TPT1 | recombinant caTPT1, FP RNA substrate dephosphorylation | inhibition, % at 5 µM | 300,000 tested, 0.81% active | AID 1962;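 active = inhibition above the mean of all tested compounds plus 3 SD, set per screening campaign, cut at about 24% in these data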
# Rev-erbA mod: modulates human Rev-erb alpha binding to DNA; Rev-erbα–FITC-DNA binding, fluorescence polarization, 90 min; activity, % at 10 µM; 370,000 tested, 0.79% active;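 active = activity above about 14%, limit read from the data; passing the limit was not always enough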
# HNF4a DNA conf: change in binding of human HNF4 alpha to DNA, retest; shares compounds with HNF4A DNA FP; HNF4A-FITC DNA binding, fluorescence polarization, 1 h; activity change, % at 12.5 µM; 210 tested, 99% active; AID 1224897; call rule not given here
# Rev-erbA confirm: Rev-erb alpha (human) modulation, hit confirmation; shares compounds with Rev-erbA mod; Rev-erb alpha FITC-DNA binding, fluorescence polarization, 90 min; activation, % at 25 µM; 3,000 tested, 61% active; AID 1259319;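 active = activation at or above a set limit, or at least 3 SD above the negative control mean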
# RORg DNA counter: RORgamma DNA-binding activity, dose-response counter-screen; shares compounds with Rev-erbA mod; purified RORgamma protein-FITC-DNA binding, fluorescence polarization; IC50, µM; 910 tested, 8% active;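 active = Compounds whose fitted half-maximal concentration for disrupting protein-DNA binding is below 10 micromolar; the record names Rev-erb in its text, so the target is in doubt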
# A number is an active result; – = inactive; · = not tested or not shown.
SMILES,CSN deneddyl inh,HNF4A DNA FP,TPT1 inhibitor,Rev-erbA mod,Rev-erbA confirm,others
C[C@@H]1CCCCO[C@H](CN(C)C(=O)C2CCCCC2)[C@@H](C)CN([C@H](C)CO)C(=O)c2cc(NS(=O)(=O)c3cccs3)ccc2O1,·,·,·,–,·,
CC1CN(C(=O)N2c3ccccc3Sc3ccccc32)C(C)CC1=O (centres undefined),–,–,–,44,60,
CCN(CC)c1ccc(/C=C(\C#N)C(N)=O)cc1,–,33.9,·,–,·,HNF4a DNA conf=46.5
CCOC(=O)COc1nc(-c2ccco2)cc(-c2ccco2)c1C#N,–,–,–,–,·,
Cc1cc(/C=C2\C(=N)N3N=C(C(C)C)SC3=NC2=O)c(C)n1Cc1ccccc1,–,–,–,–,·,
O=C(OCc1cc2ccccc2[nH]c1=O)c1cccs1,–,–,–,27.1,24.0,
CCn1cc(C(=O)NCCc2ccc(Cl)cc2)c(=O)c2cc(S(=O)(=O)N(C)C)ccc21,–,–,·,44,27,
COc1ccc(Cl)cc1NC(=O)c1cnc2sccn2c1=O,–,–,–,33.4,32.5,
COc1ccc(C2C(C(=O)Nc3cc(Cl)ccc3F)CCC(=O)N2c2ccc(OC)cc2)cc1 (centres undefined),·,·,·,–,·,
CCOc1ccc(CCNC(=O)c2cc(-c3ccccc3)c(N3CCOCC3)s2)cc1,–,–,–,91.2,80.4,RORg DNA counter=–
C#CCNC(=O)c1cc(-c2ccccc2)sc1N,–,67.1,·,–,·,HNF4a DNA conf=79.8
CCC(=O)Nc1c(C#N)c2nc3ccccc3nc2n1-c1ccc(C)cc1,–,–,·,–,·,
CC[C@]1(C(=O)OC)[C@H]2C(=O)N(C)C(=O)[C@H]2[C@H]2CN(C)C(=NC3CCCCC3)N21,–,–,·,–,·,
CC(C)c1nc(N(C)S(C)(=O)=O)nc(-c2ccc(F)cc2)c1/C=C/[C@@H](O)C[C@@H](O)CC(=O)O,·,·,·,–,·,
COc1ccc(-c2ccc(C#N)c(SCC(=O)Nc3sc4c(c3C#N)CCC4)n2)cc1,–,–,–,33.9,–,
CC1=C(C#N)C(=O)NC(=O)/C1=C/c1ccc(-c2ccc(S(N)(=O)=O)cc2)o1,–,–,–,–,·,
CSc1nc2ccc3nc(NC(=O)c4cccs4)sc3c2s1,43.6,62.3,–,–,·,HNF4a DNA conf=40.0
Cc1ccc(NC(=O)CSc2nc3ncc(Br)cc3[nH]2)cc1C,–,–,–,194.7,185.5,RORg DNA counter=–
COc1ccccc1-c1nc(SCC(=O)Nc2cc(C)on2)c2c(=O)n(C)c(=O)n(C)c2n1,–,–,–,72,60,RORg DNA counter=–
CC(c1ccccc1)n1cc(C(=O)NCCCN2CCCC2)nn1 (centres undefined),·,·,·,–,·,
O=C(CSc1nc2ccccc2o1)Nc1nc2c(s1)CCCC2,–,54.7,·,–,·,HNF4a DNA conf=48.1
N#Cc1cc(C#N)c(N2CCN(c3cccc(Cl)n3)CC2)nc1N,–,–,–,26,71,RORg DNA counter=–
COc1ccc(NC(=O)CSc2nnc(-c3ccccn3)n2N)c(OC)c1,–,–,–,–,·,
Cc1nnc(NC(=O)c2oc3ccccc3c2C)s1,–,–,–,–,·,
CC(=O)c1ccc(N2CCN(S(=O)(=O)c3ccc4c(c3)NC(=O)CO4)CC2)cc1,–,–,–,38,22,
SMILES,CSN deneddyl inh,HNF4A DNA FP,TPT1 inhibitor,Rev-erbA mod,Rev-erbA confirm,others
O=C1C=C(Nc2ccc(Cl)cc2)CC(c2ccc(Cl)cc2)C1 (centres undefined),–,–,–,–,·,
Cc1c(C)n2c(SCC(=O)Nc3ccc4c(c3)OCCO4)nnc2[nH]c1=O,–,–,–,–,·,
CCS(=O)(=O)Nc1cccc(C2=NN(S(=O)(=O)CC)C(c3ccccc3)C2)c1 (centres undefined),–,55.4,–,–,·,HNF4a DNA conf=78.6
N#Cc1cccc(Cn2ccc3ccc(-c4ccc5ccn(Cc6cccc(C#N)c6)c5c4)cc32)c1,·,·,·,58.9,37.5,RORg DNA counter=2.54
Cc1ccc(NC(=O)c2ccc(NCc3ccco3)c([N+](=O)[O-])c2)cc1Cl,–,47.3,–,–,·,HNF4a DNA conf=93.2
Cc1cc(=O)oc2cc(NC(=O)c3cccc(F)c3)ccc12,42,41,–,50,60,HNF4a DNA conf=35;RORg DNA counter=–
O=C(CCn1nnc2ccccc21)N1CCN(c2cccc(C(F)(F)F)c2)CC1,·,·,·,–,·,
COC(=O)[C@@H](Cc1ccccc1)N[C@H](/C=C/c1ccccc1)[C@@H](O)Cc1ccccc1,·,·,·,–,·,
COc1ccc2cc(C3CC(c4cccs4)=NN3C(C)=O)c(Cl)nc2c1 (centres undefined),–,–,–,41,32,RORg DNA counter=–
CC(C)(C)c1ccc(-c2cn(C[C@H](Cc3ccccc3)n3c(=O)c4ccccc4n3Cc3ccno3)nn2)cc1,·,·,·,–,·,
COc1ccc(N=Cc2ccccc2O)cc1,–,–,·,–,·,
O=C[C@H](O)[C@H]1OC(=O)[C@@H](O)[C@H]1O,·,·,·,–,·,
CCC(C)Sc1ccc(-c2nc3ccc(Cl)cn3c2NCc2ccccc2)cc1 (centres undefined),–,–,·,26,–,
Cc1cc(NN=Cc2ccccn2)nc2ccccc12,·,·,·,–,·,
CCn1c(Cc2cccs2)nnc1SCC(=O)Nc1ccc2c(c1)OCCO2,·,·,·,–,·,
C[n+]1c(-c2ccccc2)cc2c(=Cc3ccccc3)c3ccccc3n21,–,–,·,–,·,
Cc1ccc2nc(-c3cccc(Br)c3)c(Cc3ccccc3C(F)(F)F)n2c1,–,–,·,–,·,
Cc1nonc1NC(=O)CSc1nc2c(C)cccc2cc1C#N,–,–,–,80.9,72.6,RORg DNA counter=–
COc1ccc(C(=O)N/N=C/c2c[nH]c3ccccc23)cc1,–,–,–,–,·,
O=C1/C(=C/c2ccc(O)cc2)SC(=S)N1Cc1cccnc1,–,51.5,–,–,·,HNF4a DNA conf=60.9
COc1cc(-c2nc(-c3ccc(Br)o3)no2)cc(OC)c1OC,–,–,–,27,–,
COc1cc(/C=C(\C#N)c2nc3ccccc3[nH]2)ccc1OC(=O)c1ccco1,–,38.5,–,–,·,HNF4a DNA conf=52.1
Cc1cccc(-c2cccc3c4c([nH]c23)[C@@H]2C[C@H](N(C)C(=O)c3ccccc3F)[C@H]([C@H](C)O)CN2CC4)c1,·,·,·,–,·,
COc1ccc(-c2cc(C(F)(F)F)c(C#N)c(SCC(=O)Nc3ccc(C)cc3)n2)cc1,–,–,–,83,32,
CCc1nnc(NC(=O)CSc2nc3cc4c(cc3cc2C)OCCO4)s1,–,–,–,47,47,RORg DNA counter=–
C=CCN(c1ccc(C(=O)NCCN2CCOCC2)cc1)S(C)(=O)=O,–,–,–,–,·,
